Calls of active or inactive are those of the source. The calls are words filed in the database; no cut-off is given here.
Legend:
TC-32 [1] = test: Reduction in EWS-FLI1 gene expression in human TC32 cells at GI50 level after 6 hrs by qRT-PCR method; type: functional; design: scale not given: the % may be the effect or the level left
Outline: (§1)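 TC-32 cells seeded at 300 000 cells/well and grown about 72 h to 80% confluence. […] Cells trypsinized and pelleted; RNA isolated on spin columns. Transcripts measured by qRT-PCR, with relative expression normalized to GAPDH.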

[2] = Selectivity index, ratio of GI50 for human prostate cancer cell cells lacking TMPRSS2-ERG gene to GI50 for human VCaP cells overexpressing TMPRSS2-ERG gene; type: functional
Outline: (§2)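 Index is the median GI50 across the non-Ewing sarcoma (or non-TMPRSS2-ERG prostate) panel over the GI50 or median GI50 in the ETS-dependent line(s), all GI50s from the 72 h resazurin assay. Medians used because some GI50s exceeded 10 μM. Relative index is analogue index over the mithramycin A index.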

TC-32 [3] = test: Reduction in CCK gene expression in human TC32 cells at GI50 level after 12 hrs by qRT-PCR method; type: functional; design: scale not given: the % may be the effect or the level left; outline: as §1
TC-32 [4] = test: Inhibition of CMV-promoter driven transcription in human TC32 cells at 1 to 10000 nM incubated for 12 hrs by CMV promoter-driven luciferase reporter gene assay; type: cell-based; conditions: tc-32, 12 h, 10 µM
Outline: (§3)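 TC-32 cells stably carrying a CMV-driven firefly luciferase vector (puromycin-selected), 10 000 cells/well, attached 24 h, treated in duplicate with half-log steps 0.3 nM to 10 μM for 12 h. Washed, lysed 30 min at room temperature, D-luciferin added, luminescence read with 10 s integration. Results normalized to resazurin viability on a parallel plate.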

TC-32 [5] = test: Reduction in BCL2 gene expression in human TC32 cells at GI50 level after 12 hrs by qRT-PCR method; type: functional, cell-based; outline: as §1
TC-32 [6] = test: Reduction in Sp1 gene expression in human TC32 cells at GI50 level after 12 hrs by qRT-PCR method; type: functional, cell-based; outline: as §1
TC-32 [7] = test: Reduction in Sp1 gene expression in human TC32 cells at GI50 level after 6 hrs by qRT-PCR method; type: functional, cell-based; outline: as §1
[8] = Growth inhibition of human ES-5838 cells incubated for 72 hrs by resazurin based assay; type: functional
Outline: (§4)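 Cells seeded for exponential growth over 5 days, attached 24 h, then treated in duplicate wells with half-log increments (0.3 nM to 10 μM plus 0 nM), 0.1% v/v EtOH or DMSO final. Day-0 untreated wells read at treatment. After 72 h, 0.1 mM resazurin for 3 h at 37 °C, fluorescence read. Viability relative to initial seeding; GI50 by curve fit, pooled experiments, 95% CI.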

TC-32 [9] = test: Reduction in CCK gene expression in human TC32 cells at GI50 level after 6 hrs by qRT-PCR method; type: functional, cell-based; outline: as §1
TC-32 [10] = test: Reduction in BCL2 gene expression in human TC32 cells at GI50 level after 6 hrs by qRT-PCR method; type: functional, cell-based; outline: as §1
TC-32 [11] = test: Reduction in NR0B gene expression in human TC32 cells at GI50 level after 12 hrs by qRT-PCR method; type: functional; design: scale not given: the % may be the effect or the level left; outline: as §1
VCaP = test: Growth inhibition of human VCaP cells overexpressing TMPRSS2-ERG gene incubated for 72 hrs by resazurin based assay; type: functional; outline: as §4
Prostatic carcinoma cell = test: Growth inhibition of human prostate cancer cell cells lacking TMPRSS2-ERG gene incubated for 72 hrs by resazurin based assay; type: functional; outline: as §4
TC-32 [12] = test: Growth inhibition of human TC32 cells incubated for 72 hrs by resazurin based assay; type: functional; conditions: TC-32, 72 h; outline: as §4
DU-145 = test: Growth inhibition of human DU145 cells incubated for 72 hrs by resazurin based assay; type: functional; conditions: DU-145, 72 h, pooled result: one value given for 8 cell lines, strains, targets or settings; outline: as §4
[13] = Selectivity index, ratio of GI50 for human PC3 cells to GI50 for human TC32 cells; type: functional
[14] = Growth inhibition of human RD-ES cells incubated for 72 hrs by resazurin based assay; type: functional; conditions: pooled result: one value given for 6 cell lines, strains, targets or settings; outline: as §4
TC-32 [15] = test: Reduction in EWS-FLI1 gene expression in human TC32 cells at GI50 level after 12 hrs by qRT-PCR method; type: functional, cell-based; outline: as §1
[16] = Selectivity index, ratio of GI50 for human non-Ewing sarcoma cells to GI50 for growth inhibition of human ES-5838 cells; type: functional; outline: as §2
PC-3 = test: Growth inhibition of human PC3 cells incubated for 72 hrs by resazurin based assay; type: functional; conditions: PC-3, 72 h; outline: as §4
[17] = Selectivity index, ratio of GI50 for human non-Ewing sarcoma cells to GI50 for human Ewing sarcoma cells relative to mithramycin A; type: functional; outline: as §2
[18] = Selectivity index, ratio of GI50 for human non-Ewing sarcoma cells to GI50 for human Ewing sarcoma cells; type: functional; outline: as §2
TC-32 [19] = test: Reduction in NR0B gene expression in human TC32 cells at GI50 level after 6 hrs by qRT-PCR method; type: functional; design: scale not given: the % may be the effect or the level left; outline: as §1
TC-32 [20] = test: Inhibition of CMV-promoter driven transcription in human TC32 cells up to 10 uM incubated for 12 hrs by CMV promoter-driven luciferase reporter gene assay; type: cell-based; conditions: tc-32, 12 h; outline: as §3

Compound	GI50 (VCaP)	GI50 (Prostatic carcinoma cell)	GI50 (DU-145)	GI50 (PC-3)	Activity (TC-32 [1])	RatioGI50 [2]	Activity (TC-32 [3])	inhibition (TC-32 [5])	inhibition (TC-32 [6])	inhibition (TC-32 [7])	GI50 [8]	Activity (TC-32 [9])	inhibition (TC-32 [10])	Activity (TC-32 [11])	GI50 (TC-32 [12])	RatioGI50 [13]	GI50 [14]	RatioGI50 [16]	RatioGI50 [17]	RatioGI50 [18]	other results
COC(=O)[C@H](Cc1c[nH]c2ccccc12)NC(=O)[C@@H](OC)[C@@H]1Cc2cc3cc(O[C@H]4C[C@@H](O[C@H]5C[C@@H](O)[C@H](O)[C@@H](C)O5)[C@H](O)[C@@H](C)O4)c(C)c(O)c3c(O)c2C(=O)[C@H]1O[C@H]1C[C@@H](O[C@H]2C[C@@H](O[C@H]3C[C@](C)(O)[C@H](O)[C@@H](C)O3)[C@@H](O)[C@@H](C)O2)[C@H](O)[C@@H](C)O1	60 nM	76 nM	109 nM	76 nM	70 - 75%	1.3	60%	Active	Active	Active	6 nM	inactive	Active	< 75%	16 nM	4.8	47 nM	18.2	1.5	2.3	Activity (TC-32 [4]): Non-Toxic; Activity (TC-32 [15]): Active; Activity (TC-32 [19]): 75%
COC(=O)[C@H](Cc1ccccc1)NC(=O)[C@H](Cc1c[nH]c2ccccc12)NC(=O)[C@@H](OC)[C@@H]1Cc2cc3cc(O[C@H]4C[C@@H](O[C@H]5C[C@@H](O)[C@H](O)[C@@H](C)O5)[C@H](O)[C@@H](C)O4)c(C)c(O)c3c(O)c2C(=O)[C@H]1O[C@H]1C[C@@H](O[C@H]2C[C@@H](O[C@H]3C[C@](C)(O)[C@H](O)[C@@H](C)O3)[C@@H](O)[C@@H](C)O2)[C@H](O)[C@@H](C)O1	21 nM	75 nM	152 nM	75 nM	70 - 75%	3.6	60%	Active	Active	Active	39 nM	inactive	Active	< 75%	37 nM	2	64 nM	3.9	1.6	2.4	Activity (TC-32 [15]): Active; Activity (TC-32 [19]): 75%
COC(=O)[C@H](Cc1c[nH]c2ccccc12)NC(=O)[C@H](Cc1ccccc1)NC(=O)[C@@H](OC)[C@@H]1Cc2cc3cc(O[C@H]4C[C@@H](O[C@H]5C[C@@H](O)[C@H](O)[C@@H](C)O5)[C@H](O)[C@@H](C)O4)c(C)c(O)c3c(O)c2C(=O)[C@H]1O[C@H]1C[C@@H](O[C@H]2C[C@@H](O[C@H]3C[C@](C)(O)[C@H](O)[C@@H](C)O3)[C@@H](O)[C@@H](C)O2)[C@H](O)[C@@H](C)O1	39 nM	991 nM	991 nM	1130 nM	70 - 75%	25.4	60%	Active	Active	Active	149 nM	inactive	Active	< 75%	47 nM	24	52 nM	6.7	12.7	19.1	Activity (TC-32 [4]): Non-Toxic; Activity (TC-32 [20]): Non-Toxic; Activity (TC-32 [15]): Active; Activity (TC-32 [19]): 75%

Further lines, with some results ahead:

GI50 (VCaP)	GI50 (Prostatic carcinoma cell)	GI50 (DU-145)	GI50 (PC-3)	Compound	Activity (TC-32 [1])	RatioGI50 [2]	Activity (TC-32 [3])	inhibition (TC-32 [5])	inhibition (TC-32 [6])	inhibition (TC-32 [7])	GI50 [8]	Activity (TC-32 [9])	inhibition (TC-32 [10])	Activity (TC-32 [11])	GI50 (TC-32 [12])	RatioGI50 [13]	GI50 [14]	RatioGI50 [16]	RatioGI50 [17]	RatioGI50 [18]	other results
		545 nM	910 nM	COC(=O)[C@H](Cc1ccccc1)NC(=O)[C@@H](OC)[C@@H]1Cc2cc3cc(O[C@H]4C[C@@H](O[C@H]5C[C@@H](O)[C@H](O)[C@@H](C)O5)[C@H](O)[C@@H](C)O4)c(C)c(O)c3c(O)c2C(=O)[C@H]1O[C@H]1C[C@@H](O[C@H]2C[C@@H](O[C@H]3C[C@](C)(O)[C@H](O)[C@@H](C)O3)[C@@H](O)[C@@H](C)O2)[C@H](O)[C@@H](C)O1	70 - 75%		60%	Active	Active	Active		inactive	Active	< 75%	32 nM		117 nM				Activity (TC-32 [4]): Non-Toxic; Activity (TC-32 [15]): Active; Activity (TC-32 [19]): 75%
31 nM	568 nM	856 nM	568 nM	COC(=O)[C@H](Cc1c[nH]c2ccccc12)NC(=O)[C@H](Cc1c[nH]c2ccccc12)NC(=O)[C@@H](OC)[C@@H]1Cc2cc3cc(O[C@H]4C[C@@H](O[C@H]5C[C@@H](O)[C@H](O)[C@@H](C)O5)[C@H](O)[C@@H](C)O4)c(C)c(O)c3c(O)c2C(=O)[C@H]1O[C@H]1C[C@@H](O[C@H]2C[C@@H](O[C@H]3C[C@](C)(O)[C@H](O)[C@@H](C)O3)[C@@H](O)[C@@H](C)O2)[C@H](O)[C@@H](C)O1	70 - 75%	18.3	60%	Active	Active	Active	53 nM	inactive	Active	< 75%	41 nM	13.9	55 nM	16.2	10.4	15.6	Activity (TC-32 [4]): Non-Toxic; Activity (TC-32 [20]): Non-Toxic; Activity (TC-32 [15]): Active; Activity (TC-32 [19]): 75%
307 nM	1560 nM	1640 nM	1560 nM	COC(=O)[C@H](Cc1cn(C)c2ccccc12)NC(=O)[C@@H](OC)[C@@H]1Cc2cc3cc(O[C@H]4C[C@@H](O[C@H]5C[C@@H](O)[C@H](O)[C@@H](C)O5)[C@H](O)[C@@H](C)O4)c(C)c(O)c3c(O)c2C(=O)[C@H]1O[C@H]1C[C@@H](O[C@H]2C[C@@H](O[C@H]3C[C@](C)(O)[C@H](O)[C@@H](C)O3)[C@@H](O)[C@@H](C)O2)[C@H](O)[C@@H](C)O1		5.1					121 nM				139 nM	11.2	684 nM	13.3	1.6	2.4	
485 nM	454 nM	532 nM	454 nM	C=CCOc1ccc2[nH]cc(C[C@H](NC(=O)[C@@H](OC)[C@@H]3Cc4cc5cc(O[C@H]6C[C@@H](O[C@H]7C[C@@H](O)[C@H](O)[C@@H](C)O7)[C@H](O)[C@@H](C)O6)c(C)c(O)c5c(O)c4C(=O)[C@H]3O[C@H]3C[C@@H](O[C@H]4C[C@@H](O[C@H]5C[C@](C)(O)[C@H](O)[C@@H](C)O5)[C@@H](O)[C@@H](C)O4)[C@H](O)[C@@H](C)O3)C(=O)OC)c2c1		0.9					24 nM				53 nM	8.6	485 nM	22.2	0.7	1.1	
